Results on 18 compounds are retold here after ChEMBL document CHEMBL1148754, “4- and 5-aroylindoles as novel classes of potent antitubulin agents” (J Med Chem, 2007).

As usually defined, the IC50 is the midpoint of a concentration-inhibition curve.

The test system of experiment [1] is TSGH. In words: Growth inhibition of human TSGH cells after 72 hrs by methylene blue dye assay. Type of experiment: functional, cell-based. In short, it runs like this:
(§1)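 Antiproliferative screen in human cancer lines: KB (oral epidermoid carcinoma), HT29 (colorectal carcinoma), H460 (non-small cell lung carcinoma), TSGH and MKN45 (stomach carcinoma), plus KB-VIN10, an MDR-positive line overexpressing P-gp 170/MDR. Potency is reported as IC50.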

The target of experiment [2] is Tubulin. The experiment in a line: Inhibition of tubulin polymerization in presence of microtubule associated proteins after 30 mins. Type of experiment: protein-complex assay, Homo sapiens.
Experiment [3] has as its target Tubulin (Homo sapiens) (UniProt P68371+Q9H4B7+P0DPH7+P68366+Q13509+Q71U36+P04350+Q3ZCM7+P07437+P68363+Q9BQE3+Q6PEY2+Q13885+Q9BVA1+Q9BUF5). The experiment in a line: Displacement of [3H]colchicine from tubulin at 5 uM. Format: protein-complex assay. Background: In a radioligand displacement assay an active substance lowers the binding of a labelled ligand.
For experiment [4], the system named is MKN-45. In words: Growth inhibition of human MKN45 cells after 72 hrs by methylene blue dye assay. Type of experiment: functional, cell-based. Particulars: MKN-45, 72 h. In short, it runs like this: as §1
Experiment [5] in a line: Growth inhibition of human KB-vin10 cells after 72 hrs by methylene blue dye assay. Type of experiment: functional. Particulars: KB-VIN10, 72 h. In short, it runs like this:
as §1

Experiment [6] concerns HT-29. In words: Growth inhibition of human HT29 cells after 72 hrs by methylene blue dye assay. Particulars: HT-29, 72 h. Format: functional, cell-based. The method, boiled down:
as §1

Experiment [7] relates to KB. The experiment in a line: Growth inhibition of human KB cells after 72 hrs by methylene blue dye assay. Type of experiment: functional, cell-based. In short, it runs like this: as §1
Experiment [8] relates to NCI-H460. In words: Growth inhibition of human H460 cells after 72 hrs by methylene blue dye assay. Particulars: NCI-H460, 72 h. Format: functional, cell-based. In short, it runs like this:
as §1

Take `COc1cc(C(=O)c2ccc3c(ccn3C)c2)cc(OC)c1OC`: the IC50 in experiment [1] is 13.4 nM; in experiment [2], 1100 nM; in experiment [4], 11.2 nM; in experiment [5] it was 12.5 nM; in experiment [6], 10.5 nM; in experiment [7], 13.6 nM. In experiment [8], this compound returned an IC50 of 14.1 nM. The Activity in experiment [3] came out at 84%.
Take `COc1cc(C(=O)c2ccc3c(ccn3CCC(=O)O)c2)cc(OC)c1OC`: the IC50 in experiment [1], in experiment [4], in experiment [5], in experiment [6], in experiment [7] and in experiment [8] was > 10000 nM throughout.
Consider `COc1cc(C(=O)c2ccc3c(ccn3CC(=O)O)c2)cc(OC)c1OC`, for which the IC50 came out at 548 nM in experiment [1]; 396 nM in experiment [4]; 476 nM in experiment [5]; 460 nM in experiment [6]; 520 nM in experiment [7]; 530 nM in experiment [8].
Consider `COc1cc(C(=O)c2ccc3c(ccn3C(C)C)c2)cc(OC)c1OC`, for which the IC50 in experiment [1] came to 1100 nM; in experiment [4], 470 nM; in experiment [5], 1600 nM; in experiment [6] it was 1200 nM; in experiment [7], 1800 nM; in experiment [8], 1600 nM.
Take `COc1cc(C(=O)c2cccc3c2ccn3C)cc(OC)c1OC`: the IC50 in experiment [1] turned out to be 26.9 nM; in experiment [2] it was 1900 nM; in experiment [4], 21.6 nM; in experiment [5] it was 26.1 nM; in experiment [6], 22.4 nM; in experiment [7] it was 22.1 nM. In experiment [8], the half-inhibitory concentration (IC50) came to 28.8 nM. The compound also registered an Activity in experiment [3] of 75%.
`CCCn1ccc2cc(C(=O)c3cc(OC)c(OC)c(OC)c3)ccc21`: the half-inhibitory concentration (IC50) in experiment [1] is 1500 nM; in experiment [4] it was 680 nM; in experiment [5], 2100 nM; in experiment [6] it was 1800 nM; in experiment [7] it was 1900 nM; in experiment [8] it was 2000 nM.
In the case of `CCn1ccc2cc(C(=O)c3cc(OC)c(OC)c(OC)c3)ccc21`, the IC50 was found to be 41 nM in experiment [1]; 1200 nM in experiment [2]; 31 nM in experiment [4]; 40 nM in experiment [5]; 32 nM in experiment [6]; 36 nM in experiment [7]. The same compound showed an IC50 in experiment [8] of 38 nM. In addition, the Activity in experiment [3] came out at 81%.
Regarding `COc1cc(C(=O)c2ccc3[nH]ccc3c2)cc(OC)c1OC`, the IC50 is 103 nM in experiment [1]; 2200 nM in experiment [2]; 88 nM in experiment [4]; 111 nM in experiment [5]; 100 nM in experiment [6]; 104 nM in experiment [7]. This compound also returned an IC50 in experiment [8] of 112 nM. The Activity in experiment [3] turned out to be 71%.
As to `COc1cc(C(=O)c2c[nH]c3ccccc23)cc(OC)c1OC`, the 50% inhibitory concentration (IC50) in experiment [1] stood at 1100 nM; in experiment [4], 980 nM; in experiment [5], 1500 nM; in experiment [6], 1000 nM; in experiment [7], 1600 nM; in experiment [8], 1700 nM.
As for `COc1cc(C(=O)c2ccc3c(ccn3CO)c2)cc(OC)c1OC`, the IC50 in experiment [1] amounted to 43 nM; in experiment [2], 1800 nM; in experiment [4], 33 nM; in experiment [5] it was 35 nM; in experiment [6], 34 nM; in experiment [7], 39 nM. The compound further registered an IC50 in experiment [8] of 39 nM. Further, the Activity in experiment [3] amounted to 78%.
For the compound `COc1cc(C(=O)c2ccc3cc[nH]c3c2)cc(OC)c1OC`, the IC50 in experiment [1] was 430 nM; in experiment [4], 480 nM; in experiment [5] it was 452 nM; in experiment [6], 330 nM; in experiment [7], 510 nM; in experiment [8] it was 520 nM.
`COc1cc(C(=O)c2cccc3cc[nH]c23)cc(OC)c1OC`: the half-inhibitory concentration (IC50) in experiment [1] is 310 nM; in experiment [4], 210 nM; in experiment [5] it was 284 nM; in experiment [6], 250 nM; in experiment [7] it was 310 nM; in experiment [8], 295 nM.
As to `COc1cc(C(=O)n2ccc3ccccc32)cc(OC)c1OC`, the IC50 in experiment [1] is 8400 nM; in experiment [4], 5200 nM; in experiment [5], > 10000 nM; in experiment [6], 9600 nM; in experiment [7], > 10000 nM; in experiment [8] it was > 10000 nM.
Turning to `COc1cc(C(=O)c2ccc3c(ccn3CCN(C)C)c2)cc(OC)c1OC`, the IC50 was 4900 nM in experiment [1]; 2900 nM in experiment [4]; 4900 nM in experiment [5]; 4600 nM in experiment [6]; 5200 nM in experiment [7]; 5100 nM in experiment [8].
Consider `COc1cc(C(=O)c2cccc3[nH]ccc23)cc(OC)c1OC`, for which the IC50 in experiment [1] was 54.4 nM; in experiment [2] it was 2000 nM; in experiment [4], 49.1 nM; in experiment [5], 51.4 nM; in experiment [6] it was 46.4 nM; in experiment [7], 50.7 nM. In experiment [8], this compound showed an IC50 of 53.8 nM. In experiment [3], this compound had an Activity of 74%.
In the case of `COc1cc(C(=O)c2cc3ccccc3[nH]2)cc(OC)c1OC`, the half-inhibitory concentration (IC50) in experiment [1] was determined as 1800 nM; in experiment [4], 1500 nM; in experiment [5] it was 2800 nM; in experiment [6], 1700 nM; in experiment [7], 2900 nM; in experiment [8] it was 2100 nM.
With `COc1ccc(/C=C\c2cc(OC)c(OC)c(OC)c2)cc1O`, the Activity in experiment [3] was 89%.
Turning to `COc1cc2c(c(OC)c1OC)-c1ccc(OC)c(=O)cc1[C@@H](NC(C)=O)CC2` [COLCHICINE], the values for the concentration for half-maximal inhibition (IC50) in experiment [4], in experiment [5] and in experiment [8] were 13 nM, 120 nM and 19 nM, respectively.
